What follows are compounds tested against T1, Caspase-1 (Homo sapiens) (UniProt P29466) (assay: Second order rate constant of inactivation for compound was measured against Interleukin-1-beta converting enzyme partially purified from THP-1 cells).
T1 sequence (whole entry): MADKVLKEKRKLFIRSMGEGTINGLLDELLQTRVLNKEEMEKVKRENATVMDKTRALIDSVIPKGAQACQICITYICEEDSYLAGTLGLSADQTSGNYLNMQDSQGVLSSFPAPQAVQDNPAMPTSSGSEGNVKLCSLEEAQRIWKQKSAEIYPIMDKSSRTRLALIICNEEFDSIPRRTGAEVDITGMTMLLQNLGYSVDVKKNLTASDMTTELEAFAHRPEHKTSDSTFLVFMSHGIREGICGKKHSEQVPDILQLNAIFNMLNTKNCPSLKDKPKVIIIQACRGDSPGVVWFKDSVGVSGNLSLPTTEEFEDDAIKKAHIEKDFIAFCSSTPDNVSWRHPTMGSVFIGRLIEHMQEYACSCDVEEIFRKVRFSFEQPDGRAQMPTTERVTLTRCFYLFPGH
Method in brief: (§1)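 ICE was partially purified from THP-1 cells by DEAE-Sephacel and Sephadex G-75 steps. Fluorescence progress curves were recorded at 37 °C over 30 min, and the nonlinear curves were analysed by the Tian–Tsou method. Standard error was <10%.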
`O=C(O)C[C@H](NC(=O)Cn1c(-c2ccc(F)cc2)ncc(NC(=O)NCc2ccccc2)c1=O)C(=O)COC(=O)c1c(Cl)cccc1Cl` showed a k obs / 1 of 148000 M⁻¹ s⁻¹.
`O=C(O)C[C@H](NC(=O)Cn1c(-c2ccc(F)cc2)ncc(NS(=O)(=O)c2ccccc2)c1=O)C(=O)COC(=O)c1c(Cl)cccc1Cl` showed a k obs / 1 of 90000 M⁻¹ s⁻¹.
With `CN(C)CCCCCC(=O)Nc1cnc(-c2ccc(F)cc2)n(CC(=O)N[C@@H](CC(=O)O)C(=O)COC(=O)c2c(Cl)cccc2Cl)c1=O` the k obs / 1 was 90000 M⁻¹ s⁻¹.
`O=C(O)C[C@H](NC(=O)Cn1c(-c2cccnc2)ncc(NC(=O)OCc2ccccc2)c1=O)C(=O)COc1cc(C(F)(F)F)nn1-c1ccccc1` was tested, and the k obs / 1 was 145000 M⁻¹ s⁻¹.
Work on `CC(C)[C@H](NC(=O)OCc1ccccc1)C(=O)N[C@@H](C)C(=O)N[C@@H](CC(=O)O)C(=O)COC(=O)c1c(Cl)cccc1Cl` yielded a k obs / 1 of 432000 M⁻¹ s⁻¹.
Compound `Cc1ncc(NC(=O)OCc2ccccc2)c(=O)n1CC(=O)N[C@@H](CC(=O)O)C(=O)COc1cc(C(F)(F)F)nn1-c1ccccc1` has a k obs / 1 of 95000 M⁻¹ s⁻¹.
With `O=C(O)C[C@H](NC(=O)Cn1c(-c2ccc(F)cc2)ncc(NC(=O)c2ccco2)c1=O)C(=O)COC(=O)c1c(Cl)cccc1Cl` the k obs / 1 was 46000 M⁻¹ s⁻¹.
Work on `O=C(O)C[C@H](NC(=O)Cn1c(-c2ccc(F)cc2)ncc(NC(=O)OCc2ccccc2)c1=O)C(=O)COC(=O)c1c(Cl)cccc1Cl` yielded a k obs / 1 of 268000 M⁻¹ s⁻¹.
In the case of `Nc1cnc(-c2ccc(F)cc2)n(CC(=O)N[C@@H](CC(=O)O)C(=O)COC(=O)c2c(Cl)cccc2Cl)c1=O`, the k obs / 1 is reported as 36000 M⁻¹ s⁻¹.

The compounds below were run against T1, Caspase-1 (Homo sapiens) (assay: The binding affinity of compound was measured against Interleukin-1-beta converting enzyme in monocytic cells).
Assay type: cell-based
Method in brief: as §1, with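 “steps. The assay buffer was 10 mM HEPES pH 7.5 with 25% glycerol and 1 mM DTT, and the substrate was 10 μM Suc-Tyr-Val-Ala-Asp-AMC.” for “steps.”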
`O=C(O)C[C@H](NC(=O)Cn1c(-c2ccc(F)cc2)ncc(NC(=O)OCc2ccccc2)c1=O)C(=O)COP(=O)(c1ccccc1)c1ccccc1` was tested, and the k obs / 1 was 145000 M⁻¹ s⁻¹.
Compound `O=C(O)C[C@H](NC(=O)Cn1c(-c2ccc(F)cc2)ncc(NC(=O)OCc2ccccc2)c1=O)C(=O)COc1cc(C(F)(F)F)nn1-c1ccccc1` has a k obs / 1 of 157000 M⁻¹ s⁻¹.
